Reference: PubChem BioAssay AID602155 (Broad Institute, 2011)
Active and inactive are the calls of the source.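 The calls were made as follows: active = radiolabeled lipid uptake into receptor liposomes lowered versus untreated receptor liposomes, like the reference inhibitor; inactive = the rest.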

What follows are molecules tested against Scavenger receptor class B member 1 (Mus musculus) (UniProt Q61009) (assay: HDL cholesteryl ester transfer into SR-BI proteoliposomes – biochemical, reconstituted liposomes, [3H]CE-HDL, scintillation, dry powder, orthogonal assay for SR-BI HDL uptake inhibitor project (AID 602155)). Conditions: [3H]CE-HDL selective uptake, at 1 µM, active compounds read low.
Method in brief: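 Test system – murine SR-BI proteoliposomes · Probe or stimulus – [3H]CE-labeled HDL · Times – 60 min compound–liposome pre-incubation, then 4 h HDL at 37 °C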

Chain of Scavenger receptor class B member 1 (Mus musculus) (Q61009 whole entry, looked up): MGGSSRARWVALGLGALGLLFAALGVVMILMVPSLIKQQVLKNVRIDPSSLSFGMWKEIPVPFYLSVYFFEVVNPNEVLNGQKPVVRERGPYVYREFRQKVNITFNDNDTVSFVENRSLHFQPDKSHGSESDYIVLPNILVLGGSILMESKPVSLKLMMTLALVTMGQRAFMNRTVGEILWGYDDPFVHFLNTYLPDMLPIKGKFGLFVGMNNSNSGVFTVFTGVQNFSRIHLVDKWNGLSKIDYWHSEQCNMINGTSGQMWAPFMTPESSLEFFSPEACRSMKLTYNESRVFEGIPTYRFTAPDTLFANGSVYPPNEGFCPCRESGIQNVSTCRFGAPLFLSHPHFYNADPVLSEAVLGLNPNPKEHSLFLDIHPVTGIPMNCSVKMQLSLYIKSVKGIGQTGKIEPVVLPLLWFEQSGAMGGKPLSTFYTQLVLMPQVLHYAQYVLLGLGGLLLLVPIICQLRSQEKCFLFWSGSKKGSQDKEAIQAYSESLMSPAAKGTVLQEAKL

Row | lipid uptake | SMILES
1 | 128% (inactive) | O=C(Nc1ccccc1)c1ccccc1NS(=O)(=O)c1ccc(Cl)cc1
2 | 63.1% | CCC(=O)N1CCc2cc(-c3csc(NC(=O)c4ccco4)n3)ccc21
3 | 46.9% | COc1ccc(-c2nnn(CC(=O)N(C3CCCCC3)C(C)C(=O)NC3CCCC3)n2)cc1OC (centres undefined)
4 | 52.9% | CCOC(=O)N1CCC(NC(=O)c2ccc3c(c2)N(Cc2ccc(F)cc2)CCS3)CC1
